From ChEMBL document CHEMBL4387746, “Chemical conversion of nicotinamide into type I positive allosteric modulator of α7 nAChRs” (Bioorg Med Chem Lett, 2019)
Active and inactive are the calls of the source. The rule behind the calls is not given here.

What was measured:
Format in all cases: cell-based
[1] = target: T1, Neuronal acetylcholine receptor subunit alpha-7 (Homo sapiens, UniProt P36544); assay: (§1) Positive allosteric modulation activity at human alpha7 nAChR expressed in Xenopus laevis oocytes assessed as increase in acetylcholine-induced channel current at 10 uM at -90 mV holding potential preincubated for 2 mins followed by co-application with acetylcholine for 10 secs by two-electrode voltage clamp method relative to control
T1 sequence (P36544 whole entry): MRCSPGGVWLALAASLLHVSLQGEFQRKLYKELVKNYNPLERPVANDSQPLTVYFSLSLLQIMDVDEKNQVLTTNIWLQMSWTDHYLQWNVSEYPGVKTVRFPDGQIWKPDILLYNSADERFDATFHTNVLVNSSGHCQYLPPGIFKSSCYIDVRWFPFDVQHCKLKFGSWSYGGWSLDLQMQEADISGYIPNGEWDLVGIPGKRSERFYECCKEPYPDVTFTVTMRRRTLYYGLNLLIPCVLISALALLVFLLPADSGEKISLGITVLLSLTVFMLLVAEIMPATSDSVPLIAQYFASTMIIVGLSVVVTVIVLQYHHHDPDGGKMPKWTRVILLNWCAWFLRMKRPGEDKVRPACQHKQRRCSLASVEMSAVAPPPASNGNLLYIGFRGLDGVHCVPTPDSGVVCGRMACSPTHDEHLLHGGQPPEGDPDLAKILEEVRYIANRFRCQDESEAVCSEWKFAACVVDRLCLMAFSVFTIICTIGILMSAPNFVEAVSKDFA
Method in brief: (§2)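 Human α7 nAChR expressed in Xenopus laevis oocytes and recorded by two-electrode voltage clamp. Each compound was tested at 10 μM with 100 μM ACh. Data come from 2–5 individual oocytes.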

[2] = target: T1, Neuronal acetylcholine receptor subunit alpha-7; assay: Agonist activity at human alpha7 nAChR expressed in Xenopus laevis oocytes assessed as increase in channel current at -90 mV holding potential by two-electrode voltage clamp method
[3] = target: T1, Neuronal acetylcholine receptor subunit alpha-7; assay: as §1, with “current” for “current at 10 uM”, “method” for “method relative to control”
Method in brief: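 Human α7 nAChR was recorded in Xenopus oocytes by two-electrode voltage clamp, with 100 μM ACh as agonist. EC50 is the compound concentration giving half of the maximum activation effect. Data come from 2–5 individual oocytes.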

[4] = target: T1, Neuronal acetylcholine receptor subunit alpha-7; assay: Positive allosteric modulation activity at alpha7 nAChR (unknown origin) expressed in Xenopus laevis oocytes assessed as increase in acetylcholine-induced channel current at 10 uM at -90 mV holding potential by two-electrode voltage clamp method relative control; method in brief: as §2
[5] = target: T1, Neuronal acetylcholine receptor subunit alpha-7; assay: Induction of desensitization of human alpha7 nAChR expressed in Xenopus laevis oocytes assessed as acetylcholine-induced channel desensitization time constant at 10 uM at -90 mV holding potential by two-electrode voltage clamp method (reference value: 6.37 +/- 2.56)
[6] = target: T1, Neuronal acetylcholine receptor subunit alpha-7; assay: as §1, with “at 0.1 uM to 30” for “at 10”
Method in brief: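 A control current to 100 μM ACh alone was recorded first. Oocytes expressing α7 nAChR were then preincubated 2 min with compound at 0.1–30 μM, followed by co-application with 100 μM ACh for 10 s. Peak currents were normalised to the 100 μM ACh-alone amplitude. Data were fitted for EC50, Emax and Hill coefficient, n = 4 per point.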

[7] = target: Neuronal acetylcholine receptor; alpha4/beta2 (Rattus norvegicus) (UniProt P09483+P12390); assay: as §1, with “rat alpha4beta2” for “human alpha7”
[8] = target: Neuronal acetylcholine receptor; alpha3/beta4 (Rattus norvegicus) (UniProt P04757+P12392); assay: as §1, with “rat alpha3beta4” for “human alpha7”
[9] = target: T1, Neuronal acetylcholine receptor subunit alpha-7; assay: as §1, with “current by measuring maximum efficacy of acetylcholine” for “current”
Method in brief: (§3)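 ACh concentration-response on α7-expressing Xenopus oocytes, run without compound or after 2 min preincubation with 10 μM compound. Peak currents were normalised to the current evoked by 100 μM ACh alone. Curves were fitted for Emax, ACh EC50 and Hill coefficient, n = 4 per point.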

[10] = target: T2, 5-hydroxytryptamine receptor 3A (Homo sapiens) (UniProt P46098); assay: as §1, with “5-HT3A receptor” for “alpha7 nAChR”
T2 sequence (whole entry): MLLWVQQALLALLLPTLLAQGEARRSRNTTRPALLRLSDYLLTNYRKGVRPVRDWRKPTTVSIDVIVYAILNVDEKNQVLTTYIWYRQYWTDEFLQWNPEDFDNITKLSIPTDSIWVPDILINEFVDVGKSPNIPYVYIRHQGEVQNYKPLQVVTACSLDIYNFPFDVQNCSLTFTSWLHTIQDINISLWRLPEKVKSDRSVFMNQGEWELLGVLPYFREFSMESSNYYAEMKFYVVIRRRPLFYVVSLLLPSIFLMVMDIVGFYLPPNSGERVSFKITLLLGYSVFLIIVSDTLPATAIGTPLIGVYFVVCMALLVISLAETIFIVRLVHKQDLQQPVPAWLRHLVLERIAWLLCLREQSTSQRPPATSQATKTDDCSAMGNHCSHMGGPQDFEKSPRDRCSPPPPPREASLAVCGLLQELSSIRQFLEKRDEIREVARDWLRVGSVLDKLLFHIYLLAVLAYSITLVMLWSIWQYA

[11] = target: T1, Neuronal acetylcholine receptor subunit alpha-7; assay: as §1, with “current by measuring maximum efficacy of acetylcholine” for “current”, “(reference value: 339%)” for “relative to control”; method in brief: as §3

SMILES | Emax [1] [%] | Activity [2] | other results
Cc1cccc(Cl)c1NC(=O)c1cc(-c2ccc(F)cc2Cl)cnc1N | 186 | inactive | 
Cc1cc(-c2cnc(N)c(C(=O)Nc3ccccc3)c2)ccc1F | 94 | inactive | 
Cc1cccc(Cl)c1NC(=O)c1cc(-c2ccc(Cl)c(F)c2)cnc1N | 229 | inactive | 
CSc1ccc(-c2cnc(N)c(C(=O)Nc3c(C)cccc3Cl)c2)cc1 | 774 | inactive | EC50 [3]: 4.96 µM
COc1ccc(-c2cnc(N)c(C(=O)Nc3c(C)cccc3Cl)c2)cc1 | 531 | inactive | EC50 [3]: 8.5 µM
Cc1cccc(Cl)c1NC(=O)c1cc(-c2ccc([N+](=O)[O-])cc2)cnc1N | 135 | inactive | 
COc1ccccc1-c1cnc(N)c(C(=O)Nc2c(C)cccc2Cl)c1 | 1010 | inactive | EC50 [3]: 4.32 µM
Cc1cccc(Cl)c1NC(=O)c1cc(-c2ccc(F)cc2)cnc1N | 604 | inactive | EC50 [3]: 4.57 µM
Cc1cccc(Cl)c1NC(=O)c1cncc(-c2ccc(Cl)cc2)c1 | 150 | inactive | 
Cc1ccc(-c2cncc(C(=O)Nc3c(C)cccc3Cl)c2)cc1 | 603 | inactive | EC50 [3]: 1.97 µM
Cc1cccc(Cl)c1NC(=O)c1cc(-c2ccc(Cl)cc2)cnc1N | 278 | inactive | 
Cc1cccc(Cl)c1-n1cnc2ccc(-c3ccc(F)cc3)cc2c1=O |  |  | Emax [4]: 76%
Cc1cccc(Cl)c1NC(=O)c1cc(-c2ccc(O)cc2)cnc1N | 257 | inactive | 
Cc1cccc(Cl)c1NC(=O)c1cc(-c2ccccc2F)cnc1N | 119 | inactive | 
Cc1cccc(Cl)c1NC(=O)c1cc(-c2cccc(F)c2)cnc1N | 86 | inactive | 
Cc1cccc(Cl)c1-n1cnc2nc(SCc3ccccc3)sc2c1=O |  |  | Emax [4]: 1630%
Cc1ccc(-c2cnc(N)c(C(=O)Nc3c(C)cccc3Cl)c2)c(F)c1 | 372 | inactive | 
Cc1ccc(-c2cnc(N)c(C(=O)Nc3c(C)cccc3Cl)c2)cc1F | 609 | inactive | EC50 [3]: 3.31 µM

SMILES | Emax [1] [%] | Activity [2] | other results
Cc1cccc(Cl)c1NC(=O)c1cc(-c2ccoc2)cnc1N | 111 | inactive | 
Cc1ccc(Nc2nc3ncn(-c4c(C)cccc4Cl)c(=O)c3s2)cc1 |  |  | Emax [4]: 1620%
Cc1cccc(Cl)c1NC(=O)c1cc(-c2ccc(OC(F)(F)F)cc2)cnc1N | 153 | inactive | 
COc1ccc(-c2ccc3ncn(-c4c(C)cccc4Cl)c(=O)c3c2)cc1 |  |  | Emax [4]: 65%
Cc1cccc(Cl)c1NC(=O)c1cc(-c2ccc(C(F)(F)F)cc2)cnc1N | 164 | inactive | 
Cc1cccc(Cl)c1NC(=O)c1cc(-c2ccc(F)c(Cl)c2)cnc1N | 495 | inactive | EC50 [3]: 5.49 µM
Cc1cccc(Cl)c1NC(=O)c1cc(-c2ccsc2)cnc1N | 153 | inactive | 
Cc1cc(-c2cnc(N)c(C(=O)Nc3ccccc3C)c2)ccc1F | 156 | inactive | 
CCc1ccc(-c2cnc(N)c(C(=O)Nc3c(C)cccc3Cl)c2)cc1 | 455 | inactive | EC50 [3]: 1.35 µM
Cc1cccc(Cl)c1NC(=O)c1cc(-c2ccc(F)cc2)ccc1N | 136 | inactive | 
Cc1ccc(-c2cnc(N)c(C(=O)Nc3c(C)cccc3Cl)c2)cc1 | 539 | inactive | EC50 [3]: 3.19 µM
COc1cccc(-c2cnc(N)c(C(=O)Nc3c(C)cccc3Cl)c2)c1 | 212 | inactive | 
Cc1cccc(Cl)c1NC(=O)c1cc(-c2ccccc2)cnc1N | 273 | inactive | 
Cc1cccc(Cl)c1NC(=O)c1cncc(-c2ccc(F)cc2)c1 | 248 | inactive | 
Cc1cccc(Cl)c1NC(=O)c1cc(-c2cccnc2)cnc1N | 138 | inactive | 
Cc1cc(F)ccc1-c1cnc(N)c(C(=O)Nc2c(C)cccc2Cl)c1 | 225 | inactive | 
CC(=O)Nc1ccc(-c2cnc(N)c(C(=O)Nc3c(C)cccc3Cl)c2)cc1 | 109 | inactive | 
Cc1cc(-c2cnc(N)c(C(=O)Nc3c(C)cccc3Cl)c2)ccc1F | 1470 | inactive | K [5]: 3.49; Activity [6]: Dose-dependent effect; Emax [7]: 72%; Emax [8]: 78%; EC50 [3]: 3.34 µM; fold change (FC) [9]: 7; Emax [10]: 94%; Emax [11]: 2170%
